Assay results from PubChem BioAssay.
Results filed as inconclusive are left out.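 Rule for the calls, unless noted: active = viability increase at or above a cutoff of the median across tested compounds plus 3 SD (cut at about 8.5% in these data, passing the limit was not always enough); inconclusive = some gains above the cutoff, reason not given; inactive = the rest.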

Tests used:
[1] = OD615 S. cerevisiae growth inhibition, permissive medium, pilot counter-assay, permissive growth control for S. cerevisiae lifespan shortening project (AID 705;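 active = growth inhibition above 25% in both replicates, a cutoff set 3 SD above the mean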); conditions: OD615, 24 h, at 10 µM, hits give high values
Method in brief: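 System – S. cerevisiae with engineered DeaD lifespan system · Buffer or medium – SC raffinose/galactose permissive medium · Schedule – cells pre-grown 4 h, then 24 h compound exposure, 30 °C humidified · Technique – culture turbidity as optical density at 615 nm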

[2] = Restrictive medium S. cerevisiae growth inhibition, OD615, pilot screen of yeast lifespan reduction project, restrictive growth control (AID 706;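 active = growth inhibition above a set limit, 3 SD over mean compound inhibition, in both replicates, cut at about 43% in these data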;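 note: modified DeaD lifespan yeast strain shifted to restrictive glucose medium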); conditions: OD615, 48 h, at 10 µM, hits give high values
Method in brief: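 Material: engineered S. cerevisiae DeaD strain / Medium: glucose-based CSMM-D restrictive medium / Compound: single dose of 10 µM compound final, 0.25% DMSO / Timing: 4 h pre-incubation, 48 h exposure at 30 °C / Technique: OD615 absorbance reading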

[3] = viability gain of MRP-1-high H69AR cells under doxorubicin, pilot screen, MRP-1 activator project, CellTiter-Glo, duplicate (AID 807); conditions: H69AR viability with doxorubicin, CellTiter-Glo luminescence; at 10 µM; hits give high values;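 note: compound pretreatment 18-22 h then 72 h combined with doxorubicin; 0% = doxorubicin alone and 100% = vehicle without doxorubicin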
[4] = growth suppression of beta-catenin knockout HCT116, pilot screen, human colon tumor cells (AID 823;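 active = cell viability at or below a set limit in both duplicate runs, the limit being the all-compound median minus 4 SD, cut at about 23% in these data, passing the limit was not always enough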;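 note: 0% = wells killed by 20 µM Hyamine and 100% = untreated DMSO cell wells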); conditions: CellTiter-Glo, 60 h, at 10 µM, hits give low values
[5] = growth suppression of PTEN-deleted HCT116, pilot screen, cell-based, HCT116 clonal line, CellTiter-Glo (AID 824;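 active = viability at or below 27.92% in each of two runs, the all-compound median minus 4 SD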;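 note: 0% = 20 µM Hyamine control and 100% = vehicle cell control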); conditions: 60 h, at 10 µM, hits give low values
[6] = inhibitors of the yeast RAM network, pilot screen, dse1pr::URA3 reporter, 5-FOA selection (AID 869;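 active = inhibition over a set limit, the all-compound mean plus 3 SD, in both replicate runs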;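 note: 0% = DMSO wells with no growth and 100% = 10 µM 1-NA-PP1 with full growth; RAM network block rescues cells from 5-FOA so hits raise OD615 growth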); conditions: S. cerevisiae dse1pr::URA3 5-FOA growth, OD615, 2 d; at 10 µM; hits give high values; strain carries analog-sensitive mutant Cbk1 kinase
[7] = RAM signaling pathway blockade in yeast – S. cerevisiae, Pdr1DBD-CYC8 efflux-inhibited sensitized strain, primary screen (AID 1298;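 active = RAM network inhibition above 8.4% in each of two replicates, 3 SD over the compound average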;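 note: 0% = DMSO untreated cells without growth and 100% = 10 µM 1-NA-PP1 full growth; higher means more yeast growth rescued from 5-FOA killing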); conditions: S. cerevisiae cbk1-as DSE1-URA3 strain, 5-FOA growth OD615, 2 d; at 50 µM; hits give high values

Cc1sc2nc(SC(C)C)nc(N)c2c1C
inactive: growth inhibition [1] 6.53% | growth inhibition [2] 7.72% | viability increase [3] 0.28% | viability [4] 103% | viability [5] 104% | inhibition [6] 1.69% | RAM network inhibition [7] 4.8%

CCCCSc1nc(N)c(NC(=O)c2ccco2)c(=O)[nH]1
inactive: growth inhibition [1] -12.7% | growth inhibition [2] -14.2% | viability increase [3] -2% | viability [4] 101% | viability [5] 93.4% | inhibition [6] 1.58% | RAM network inhibition [7] 0.8%

Cc1nc2cc(C(=O)O)ccc2n1-c1ccccc1
inactive: growth inhibition [1] -11.5% | growth inhibition [2] -0.12% | viability increase [3] -2.1% | viability [4] 109% | viability [5] 94.8% | inhibition [6] 1.99% | RAM network inhibition [7] 1.31%

Cn1c(C(C#N)C(=O)Cc2cccc3ccccc23)nc2ccccc21 (stereo not drawn)
inactive: growth inhibition [1] -3.6% | growth inhibition [2] -5.02% | viability increase [3] -1.14% | viability [4] 81.5% | viability [5] 78.9% | inhibition [6] 2.59% | RAM network inhibition [7] 4.32%

CC1(C)CC(=O)C(C=NCc2cccnc2)=C(O)C1
inactive: growth inhibition [1] -10.7% | growth inhibition [2] -17.6% | viability increase [3] 0.64% | viability [4] 92.8% | viability [5] 98.8% | inhibition [6] 0.7% | RAM network inhibition [7] 4.76%

CCOC(=O)CCCSc1nc2sc(C)c(C)c2c(=O)[nH]1
inactive: growth inhibition [1] -12.1% | growth inhibition [2] -15.5% | viability increase [3] -0.74% | viability [4] 102% | viability [5] 98.5% | inhibition [6] 3.01% | RAM network inhibition [7] 3.95%

Cc1cccc(CN2CCN(CC(=O)NCc3ccc(F)cc3)C2=O)c1
inactive: growth inhibition [1] -2.2% | growth inhibition [2] -1.6% | viability increase [3] 0.82% | viability [4] 104% | viability [5] 104% | inhibition [6] 0.03% | RAM network inhibition [7] 3.27%

O=C1C2C(c3ccccc3)C=CC(c3ccccc3)C2C(=O)N1CCO (stereo not drawn)
inactive: growth inhibition [1] -10.9% | growth inhibition [2] -8.43% | viability increase [3] -3.35% | viability [4] 94.7% | viability [5] 95.3% | inhibition [6] 0.33% | RAM network inhibition [7] 4.03%

Cc1cc(/C=N/n2cnnc2)c(C)n1-c1cc(Cl)ccc1Cl
inactive: growth inhibition [1] 3.15% | growth inhibition [2] 18.3% | viability increase [3] -3.01% | viability [4] 51.9% | viability [5] 69.7% | inhibition [6] 1.85% | RAM network inhibition [7] 1.38%

CC(C)NC(=O)c1cc2c(-c3ccc(Cl)cc3)nn(C)c2s1
inactive: growth inhibition [1] -10.4% | growth inhibition [2] 3.42% | viability increase [3] -6.18% | viability [4] 74.5% | viability [5] 76.8% | inhibition [6] 3.84% | RAM network inhibition [7] 4.3%

O=C(NC1CCCCCCC1)c1cnccn1
inactive: growth inhibition [1] 0.775% | growth inhibition [2] 10.4% | viability increase [3] -0.43% | viability [4] 103% | viability [5] 93.7% | inhibition [6] 1.72% | RAM network inhibition [7] 1.71%

CCOC(=O)CSc1nc(N)nc(C)c1Br
inactive: growth inhibition [1] -0.46% | growth inhibition [2] -3.4% | viability increase [3] -2.62% | viability [4] 103% | viability [5] 104% | inhibition [6] 0.49% | RAM network inhibition [7] 0.51%

COCCNC(=O)CN1C(=O)CC(C)(C)S(=O)(=O)c2ccccc21
inactive: growth inhibition [1] -2.02% | growth inhibition [2] -10.2% | viability increase [3] 1.42% | viability [4] 109% | viability [5] 101% | inhibition [6] 0.31% | RAM network inhibition [7] -0.36%

CCN1CCN(CC(=O)NC2CCCCC2)C(=O)C1=O
inactive: growth inhibition [1] -14.6% | growth inhibition [2] -12.4% | viability increase [3] -0.83% | viability [4] 96.1% | viability [5] 96.3% | inhibition [6] 0.89% | RAM network inhibition [7] 2.42%

CCOc1ccc(C2c3c(oc4cc(C)c(C)cc4c3=O)C(=O)N2CCCN2CCOCC2)cc1 (stereo not drawn)
inactive: growth inhibition [1] -1.96% | growth inhibition [2] -6.06% | viability increase [3] -3.05% | viability [4] 94.1% | viability [5] 94.6% | inhibition [6] 0.615% | RAM network inhibition [7] 2.24%

O=C(NCCCN1CCN(c2ccccc2F)CC1)C1CCC(=O)N1C1CCCC1 (stereo not drawn)
inactive: growth inhibition [1] -13% | growth inhibition [2] -1.25% | viability increase [3] -2.46% | viability [4] 102% | viability [5] 93.6% | inhibition [6] 1.08% | RAM network inhibition [7] 5.85%

O=C(Cn1c(=O)oc2cc(S(=O)(=O)N3CCc4ccccc43)ccc21)N1CCCCC1
inactive: growth inhibition [1] -2.98% | growth inhibition [2] -7.46% | viability increase [3] -2.88% | viability [4] 98.1% | viability [5] 80.5% | inhibition [6] -0.125% | RAM network inhibition [7] 2.79%

Cc1cc(C)cc(-n2cc3c(=O)n(C)c(=O)n(C)c3c2)c1
inactive: growth inhibition [1] -6.43% | growth inhibition [2] -0.345% | viability increase [3] -1.71% | viability [4] 102% | viability [5] 103% | inhibition [6] 0.155% | RAM network inhibition [7] 2.55%

COC(=O)c1ccc(-c2nc(-c3cccs3)no2)cc1
inactive: growth inhibition [1] 11.1% | growth inhibition [2] 10.5% | viability increase [3] -5.21% | viability [4] 84.1% | viability [5] 76.7% | inhibition [6] 2.32% | RAM network inhibition [7] 0.79%

O=C(NCCc1ccccc1)C1CCN(S(=O)(=O)c2cccnc2)CC1
inactive: growth inhibition [1] -7.37% | growth inhibition [2] 0.25% | viability increase [3] -0.16% | viability [4] 104% | viability [5] 94.8% | inhibition [6] 1.88% | RAM network inhibition [7] 1.62%

Cc1c(C(=O)N2CCCC2)oc2c1-c1[nH]ncc1CC2
inactive: growth inhibition [1] -15.2% | growth inhibition [2] -14.4% | viability increase [3] -1.8% | viability [4] 105% | viability [5] 94.2% | inhibition [6] 0.715% | RAM network inhibition [7] 2.08%

Cc1cccc(NCc2nc(-c3ccccc3)no2)c1
inactive: growth inhibition [1] -2.16% | growth inhibition [2] 9.07% | viability increase [3] 2.88% | viability [4] 107% | viability [5] 106% | inhibition [6] 2.41% | RAM network inhibition [7] 3.44%

O=C(CSc1cn(CCNC(=O)c2ccccc2)c2ccccc12)NCc1ccco1
inactive: growth inhibition [1] -4.76% | growth inhibition [2] -10.4% | viability increase [3] -5.29% | viability [4] 84.1% | viability [5] 84.3% | inhibition [6] 0.64% | RAM network inhibition [7] 5.98%

Cc1cc(NC(=O)COC(=O)c2ccc(F)c(S(=O)(=O)N3CCOCC3)c2)no1
inactive: growth inhibition [1] -13.5% | growth inhibition [2] -21.9% | viability increase [3] -1.16% | viability [4] 103% | viability [5] 96.8% | inhibition [6] 1.03% | RAM network inhibition [7] 3.16%
